Experimental data from ChEMBL document CHEMBL1811911, “Synthesis and antidepressant-like activity evaluation of sulphonamides and sulphonyl-hydrazones” (Bioorg Med Chem, 2011).
Calls of active or inactive are those of the source. The rule behind the calls is not given here.

Tests used:
Mus musculus [1] = test: Antidepressant activity in Swiss mouse assessed as reduction of immobility duration at 10 mg/kg, ip administered 30 mins prior test measured during last 4 mins of 6 mins observation period by forced-swimming test relative to control; type: functional; design: scale not given: the % may be the effect or the level left; details: route intraperitoneal
Mus musculus [2] = test: Antidepressant activity in Swiss mouse assessed as immobility duration at 10 mg/kg, ip administered 30 mins prior test measured during last 4 mins of 6 mins observation period by forced-swimming test (reference value: 166 +/- 12.23 to 218.54 +/- 8.11 Secs); type: functional; details: route intraperitoneal
Mus musculus [3] = test: Toxicity in Swiss mouse assessed as number of squares crossed at 10 mg/kg, ip administered 30 mins proir test measured during last 4 mins of 6 mins incubation by forced-swimming test by locomotory test (reference value: 96.63 +/- 5.32); type: organism-based; design: dose 10 mg/kg, route intraperitoneal; details: in vivo
Mus musculus [4] = test: Antidepressant activity in Swiss mouse assessed as reduction of immobility duration at 6 to 10 mg/kg, ip administered 30 mins prior test measured during last 4 mins of 6 mins observation period by forced-swimming test relative to control; type: functional, organism-based
Mus musculus [5] = test: Antidepressant activity in Swiss mouse assessed as reduction of immobility duration at 6 to 10 mg/kg, ip measured after 6 mins by tail suspension test relative to control; type: functional; design: scale not given: the % may be the effect or the level left; details: dose mg/kg 6-10; route intraperitoneal
Method in brief: (§1)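 Tail suspension test (Steru method) in male adult Swiss mice (25–35 g), compound given ip acutely, vehicle 0.9% NaCl. Mice, isolated acoustically and visually, hung 50 cm above the floor by adhesive tape about 1 cm from tail tip; total immobility time recorded. Percent reduction = [(A−B)/A]×100, A control and B treated immobility.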

Mus musculus [6] = test: Toxicity in Swiss mouse assessed as number of rearing at 10 mg/kg, ip administered 30 mins prior test measured during last 4 mins of 6 mins observation period by forced-swimming test by locomotory test (reference value: 39.45 +/- 6.21); type: organism-based; design: dose 10 mg/kg, route intraperitoneal; details: in vivo
Mus musculus [7] = test: Antidepressant activity in Swiss mouse assessed as reduction of immobility duration at 10 mg/kg, ip administered 30 mins prior test measured during last 4 mins of 6 mins observation period by forced-swimming test (reference value: 0 %); type: functional; design: scale not given: the % may be the effect or the level left; details: route intraperitoneal
Mus musculus [8] = test: Antidepressant activity in Swiss mouse assessed as reduction of immobility duration at 10 to 60 mg/kg, ip measured after 6 mins by tail suspension test relative to control; type: functional; design: scale not given: the % may be the effect or the level left; details: dose mg/kg 10-60; route intraperitoneal; method in brief: as §1
Mus musculus [9] = test: Antidepressant activity in Swiss mouse assessed as reduction of immobility duration at 60 mg/kg, ip administered 30 mins prior test measured during last 4 mins of 6 mins observation period by forced-swimming test (reference value: 0 %); type: functional; design: scale not given: the % may be the effect or the level left; details: route intraperitoneal
Mus musculus [10] = test: Toxicity in Swiss mouse assessed as number of squares crossed at 60 mg/kg, ip administered 30 mins proir test measured during last 5 mins of 6 mins incubation by open-field test (reference value: 96.63 +/- 5.32); details: in vivo
Mus musculus [11] = test: Toxicity in Swiss mouse assessed as number of rearing at 60 mg/kg, ip administered 30 mins prior test measured during last 4 mins of 6 mins observation period by forced-swimming test by locomotory test (reference value: 39.45 +/- 6.21); type: organism-based; design: dose 60 mg/kg, route intraperitoneal; details: in vivo
Mus musculus [12] = test: Antidepressant activity in Swiss mouse assessed as reduction of immobility duration at 10 to 60 mg/kg, ip administered 30 mins prior test measured during last 4 mins of 6 mins observation period by forced-swimming test relative to control; type: functional
Mus musculus [13] = test: Antidepressant activity in Swiss mouse assessed as immobility duration at 60 mg/kg, ip administered 30 mins prior test measured during last 4 mins of 6 mins observation period by forced-swimming test (reference value: 166 +/- 12.23 to 218.54 +/- 8.11 Secs); type: functional; details: route intraperitoneal
Mus musculus [14] = test: Antidepressant activity in Swiss mouse assessed as reduction of immobility duration at 60 mg/kg, ip administered 30 mins prior test measured during last 4 mins of 6 mins observation period by forced-swimming test relative to control; type: functional; design: scale not given: the % may be the effect or the level left
Mus musculus [15] = test: Antidepressant activity in Swiss mouse assessed as immobility duration at 20 mg/kg, ip administered 30 mins prior test measured during last 4 mins of 6 mins observation period by forced-swimming test (reference value: 166 +/- 12.23 to 218.54 +/- 8.11 Secs); type: functional; details: route intraperitoneal
Method in brief: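 Male adult Swiss mice (25–35 g), group-housed under 12 h light (07:00–19:00) at 23 °C. Single ip dose, vehicle 0.9% NaCl, acute pre-treatment. Porsolt forced swim: individual cylinders (20 cm diameter) with 20 cm water at 24 °C, 6 min swim; immobility scored manually over last 4 min. %IM = (A−B)/A×100 versus vehicle group; N = 8–10 mice; ANOVA with Dunnett's test.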

Mus musculus [16] = test: Antidepressant activity in Swiss mouse assessed as reduction of immobility duration at 3 mg/kg, ip administered 30 mins prior test measured during last 4 mins of 6 mins observation period by forced-swimming test relative to control; type: functional, organism-based; design: dose 3 mg/kg
Mus musculus [17] = test: Antidepressant activity in Swiss mouse assessed as reduction of immobility duration at 30 to 60 mg/kg, ip measured after 6 mins by tail suspension test relative to control; type: functional; design: scale not given: the % may be the effect or the level left; details: dose mg/kg 30-60; route intraperitoneal; method in brief: as §1
Mus musculus [18] = test: Antidepressant activity in Swiss mouse assessed as reduction of immobility duration at 30 to 60 mg/kg, ip administered 30 mins prior test measured during last 4 mins of 6 mins observation period by forced-swimming test relative to control; type: functional, organism-based
Mus musculus [19] = test: Antidepressant activity in Swiss mouse assessed as reduction of immobility duration at 10 mg/kg, ip measured after 6 mins by tail suspension test relative to control; type: functional; design: scale not given: the % may be the effect or the level left; details: route intraperitoneal; method in brief: as §1
Mus musculus [20] = test: Antidepressant activity in Swiss mouse assessed as reduction of immobility duration at 6 to 30 mg/kg, ip administered 30 mins prior test measured during last 4 mins of 6 mins observation period by forced-swimming test relative to control; type: functional; design: scale not given: the % may be the effect or the level left; details: dose mg/kg 6-30; route intraperitoneal
Mus musculus [21] = test: Antidepressant activity in Swiss mouse assessed as reduction of immobility duration at 30 mg/kg, ip administered 30 mins prior test measured during last 4 mins of 6 mins observation period by forced-swimming test (reference value: 0 %); type: functional; design: scale not given: the % may be the effect or the level left; details: route intraperitoneal
Mus musculus [22] = test: Toxicity in Swiss mouse assessed as number of squares crossed at 30 mg/kg, ip administered 30 mins proir test measured during last 5 mins of 6 mins incubation by open-field test (reference value: 96.63 +/- 5.32); details: in vivo
Mus musculus [23] = test: Toxicity in Swiss mouse assessed as number of rearing at 30 mg/kg, ip administered 30 mins prior test measured during last 4 mins of 6 mins observation period by forced-swimming test by locomotory test (reference value: 39.45 +/- 6.21); type: organism-based; design: dose 30 mg/kg, route intraperitoneal; details: in vivo
Mus musculus [24] = test: Antidepressant activity in Swiss mouse assessed as immobility duration at 30 mg/kg, ip administered 30 mins prior test measured during last 4 mins of 6 mins observation period by forced-swimming test (reference value: 166 +/- 12.23 to 218.54 +/- 8.11 Secs); type: functional; details: route intraperitoneal
Mus musculus [25] = test: Antidepressant activity in Swiss mouse assessed as reduction of immobility duration at 6 to 30 mg/kg, ip measured after 6 mins by tail suspension test relative to control; type: functional; design: scale not given: the % may be the effect or the level left; details: dose mg/kg 6-30; route intraperitoneal; method in brief: as §1

Row | Structure (SMILES) | Activity (Mus musculus [1]) [%] | Time (Mus musculus [2]) [s] | Activity (Mus musculus [3]) | Activity (Mus musculus [5]) [%] | Activity (Mus musculus [6]) | Activity (Mus musculus [7]) [%] | also measured
1 | COc1ccc(/C=N/NS(=O)(=O)c2ccc(N3C(=O)C4C5C=CC(C)(O5)C4C3=O)cc2)cc1 (centres undefined) | 58.53 | 90.37 | 92.54 | 41.64 | 40.37 | 58.64 | Activity (Mus musculus [4]): Active
2 | CC12C=CC(O1)C1C(=O)N(c3ccc(S(=O)(=O)N/N=C/c4ccc(Cl)cc4)cc3)C(=O)C12 (centres undefined) |  |  |  |  |  |  | Activity (Mus musculus [8]): 62.87%; Activity (Mus musculus [9]): 72.02%; Activity (Mus musculus [10]): 98.45; Activity (Mus musculus [11]): 41; Activity (Mus musculus [12]): Active; Time (Mus musculus [13]): 61 s; Activity (Mus musculus [14]; route intraperitoneal): 62.83%
3 | CNCCC(Oc1ccc(C(F)(F)F)cc1)c1ccccc1 (centres undefined) [FLUOXETINE] |  |  |  |  |  |  | Time (Mus musculus [15]): 33.18 s
4 | O=C1c2cccc3c(Cl)ccc(c23)C(=O)N1Cc1ccc(S(=O)(=O)N2CCOCC2)cc1 | 52.63 |  |  | 30.61 |  |  | Activity (Mus musculus [16]): inactive
5 | O=C1C2C3C=CC(O3)C2C(=O)N1c1ccc(S(=O)(=O)N2CCCC2)cc1 (centres undefined) |  |  |  |  |  |  | Activity (Mus musculus [17]): 58.85%; Activity (Mus musculus [9]): 54.8%; Activity (Mus musculus [10]): 86.74; Activity (Mus musculus [18]): Active; Activity (Mus musculus [11]): 42.95; Time (Mus musculus [13]): 92.95 s; Activity (Mus musculus [14]; route intraperitoneal): 28.8%
6 | CC12C=CC(O1)C1C(=O)N(c3ccc(S(=O)(=O)N4CCCC4)cc3)C(=O)C12 (centres undefined) | 85 | 133 | 96 |  | 33 | 33.33 | Activity (Mus musculus [19]): 31.17%
7 | O=C1C2C3C=CC(O3)C2C(=O)N1c1ccc(S(=O)(=O)N/N=C/c2ccc([N+](=O)[O-])cc2)cc1 (centres undefined) | 65.44 | 178.37 | 98.14 | 57.5 | 38.37 | 18.38 | Activity (Mus musculus [4]): Active
8 | CC12C=CC(O1)C1C(=O)N(c3ccc(S(=O)(=O)N/N=C/c4ccc(Cl)c(Cl)c4)cc3)C(=O)C12 (centres undefined) |  |  |  |  |  |  | Activity (Mus musculus [12]): inactive
9 | O=C1c2cccc3cccc(c23)C(=O)N1Cc1ccc(S(=O)(=O)N2CCOCC2)cc1 | 60.3 | 66 | 98.85 | 57.14 | 36.67 | 64.89 | Activity (Mus musculus [16]): inactive
10 | O=C1C2C3C=CC(O3)C2C(=O)N1c1ccc(S(=O)(=O)N/N=C/c2ccc(O)cc2)cc1 (centres undefined) |  |  |  |  |  |  | Activity (Mus musculus [12]): inactive
11 | O=C1c2ccccc2C(=O)N1Cc1ccc(S(=O)(=O)N/N=C/c2ccc([N+](=O)[O-])cc2)cc1 |  |  |  |  |  |  | Activity (Mus musculus [8]): 64.88%; Activity (Mus musculus [9]): 68.52%; Activity (Mus musculus [10]): 92.54; Activity (Mus musculus [11]): 42.65; Activity (Mus musculus [12]; dose mg/kg 10-60, route intraperitoneal): 68.64%; Time (Mus musculus [13]): 52.25 s
12 | O=C1c2cccc3c(Cl)ccc(c23)C(=O)N1CCc1ccc(S(=O)(=O)N2CCCC2)cc1 |  | 82 | 86.74 |  | 42 | 56.49 | Activity (Mus musculus [16]): inactive; Activity (Mus musculus [12]): inactive; Activity (Mus musculus [14]): inactive
13 | CN(C)CCCN1c2ccccc2CCc2ccccc21 [IMIPRAMINE] |  | 49.85 |  |  |  | 57.3 | 
14 | COc1cc(/C=N/NS(=O)(=O)c2ccc(CN3C(=O)c4ccccc4C3=O)cc2)ccc1O |  |  |  |  |  |  | Activity (Mus musculus [20]): 63.9%; Activity (Mus musculus [21]): 66.64%; Activity (Mus musculus [22]): 106.45; Activity (Mus musculus [23]): 45.37; Time (Mus musculus [24]): 55.37 s; Activity (Mus musculus [25]): 69.21%
15 | COc1cc(/C=N/NS(=O)(=O)c2ccc(CN3C(=O)c4cccc5cccc(c45)C3=O)cc2)ccc1O | 60.3 | 70.75 | 96.1 |  | 40.75 | 60.3 | Activity (Mus musculus [19]): 74.65%
16 | CC12C=CC(O1)C1C(=O)N(c3ccc(S(=O)(=O)N4CCOCC4)cc3)C(=O)C12 (centres undefined) | 28.8 | 131 | 101.12 | 23.69 | 38 | 36.3 | Activity (Mus musculus [4]): Active
17 | O=C1c2cccc3cccc(c23)C(=O)N1Cc1ccc(S(=O)(=O)N2CCCC2)cc1 | 52.26 | 67.37 | 108.45 | 45.57 | 37.45 | 64.25 | Activity (Mus musculus [16]): inactive
18 | Cc1ccc(/C=N/NS(=O)(=O)c2ccc(N3C(=O)C4C5C=CC(C)(O5)C4C3=O)cc2)cc1 (centres undefined) | 62.83 | 83 | 92.74 | 55.05 | 43 |  | Activity (Mus musculus [4]): Active
